Experimental data of several laboratories.
Lines come from different studies, so protocols differ.
BCHE: Cholinesterase (BCHE, Equus caballus, UniProt P81908)
SLC6A4: Sodium-dependent serotonin transporter (SLC6A4, Homo sapiens, UniProt P31645)

SMILES	target	test	setting	IC50 [µM]
C#CCNc1nc(NCCCCC2CCN(Cc3ccccc3)CC2)c(C#N)c(-c2ccccc2)c1C#N	BCHE	enzyme activity, inhibitor, Ellman	–	0.61
CCn1cnc2c(Nc3cccc(Cl)c3)nc(N[C@@H]3CCCC[C@@H]3N)nc21	Ribosomal protein S6 kinase alpha-3, N-terminal kinase domain (RPS6KA3, Homo sapiens, UniProt P51812)	enzyme activity, inhibitor, FP	–	1
CC=C1[C@H]2C=C(C)C[C@]1(N)c1cc(OCCC)c(=O)[nH]c1C2	BCHE	enzyme activity, inhibitor, Ellman	–	87.3
CN1C[C@H](C(=O)N[C@]2(C)O[C@@]3(O)[C@@H]4CCCN4C(=O)[C@H](Cc4ccccc4)N3C2=O)C[C@@H]2c3cccc4[nH]cc(c34)C[C@H]21	D(1A) dopamine receptor (DRD1, Homo sapiens, UniProt P21728)	ligand displacement, radioligand	–	4.81
O=P(O)(O)Oc1cccc(OP(=O)(O)O)c1	Signal transducer and activator of transcription 5A, SH2 (Homo sapiens, UniProt P42229)	ligand displacement, FP	–	50
CC=C1[C@H]2C=C(C)C[C@]1(N)c1cc(I)c(=O)[nH]c1C2	BCHE	enzyme activity, inhibitor, Ellman	–	325
CCOc1ccc(C=NNC(=S)NCC(=O)c2ccc(Cl)cc2)cc1	BCHE	enzyme activity, inhibitor, Ellman	–	334
CC=C1[C@H]2C=C(C)C[C@]1(N)c1cc(OC)c(=O)[nH]c1C2	BCHE	enzyme activity, inhibitor, Ellman	–	599
CC(=O)N1C[C@H](CCN2CC=C(c3c[nH]c4cc(Cl)ccc34)CC2)c2ccccc21	SLC6A4	ligand displacement, radioligand	cell membranes	0.0818
NC(=O)NO	Urease (Canavalia ensiformis, UniProt P07374)	enzyme activity, inhibitor	–	7.42
CC=C1[C@H]2C=C(C)C[C@]1(N)c1cc(N)c(=O)[nH]c1C2	BCHE	enzyme activity, inhibitor, Ellman	–	525
NC(=O)N1C[C@@H](CCN2CC=C(c3c[nH]c4cc(Cl)ccc34)CC2)c2ccccc21	SLC6A4	ligand displacement, radioligand	cell membranes	0.169
I/C=C/CN1CCN(CCc2ccc3c(c2)CCO3)CC1	Sigma non-opioid intracellular receptor 1 (Sigmar1, Mus musculus, UniProt O55242)	ligand displacement, radioligand	cell membranes	0.00068
